According to PMC11327602 (Heliyon, 2024):
Values joined by “and” are separate entries in the source; they are usually repeats but may differ in a detail not shown here. Equal entries are not always repeated.

How the values were obtained:
jack bean urease = jack bean urease (Canavalia ensiformis, UniProt P07374); experiment: Urease inhibition assay; assay type: biochemical; conditions: for IC50: Enzyme (SEM ±) J.B Urease, IC50, mean ± SEM, 3 experiments
[1] = biological target: Bacillus Pasteurii urease (Sporosarcina pasteurii, UniProt P41020); experiment: Urease inhibition assay; assay type: biochemical; conditions: Enzyme (SEM ±) B.P Urease, IC50, mean ± SEM, 3 experiments
Bacillus Pasteurii urease, sequence (P41020 whole entry): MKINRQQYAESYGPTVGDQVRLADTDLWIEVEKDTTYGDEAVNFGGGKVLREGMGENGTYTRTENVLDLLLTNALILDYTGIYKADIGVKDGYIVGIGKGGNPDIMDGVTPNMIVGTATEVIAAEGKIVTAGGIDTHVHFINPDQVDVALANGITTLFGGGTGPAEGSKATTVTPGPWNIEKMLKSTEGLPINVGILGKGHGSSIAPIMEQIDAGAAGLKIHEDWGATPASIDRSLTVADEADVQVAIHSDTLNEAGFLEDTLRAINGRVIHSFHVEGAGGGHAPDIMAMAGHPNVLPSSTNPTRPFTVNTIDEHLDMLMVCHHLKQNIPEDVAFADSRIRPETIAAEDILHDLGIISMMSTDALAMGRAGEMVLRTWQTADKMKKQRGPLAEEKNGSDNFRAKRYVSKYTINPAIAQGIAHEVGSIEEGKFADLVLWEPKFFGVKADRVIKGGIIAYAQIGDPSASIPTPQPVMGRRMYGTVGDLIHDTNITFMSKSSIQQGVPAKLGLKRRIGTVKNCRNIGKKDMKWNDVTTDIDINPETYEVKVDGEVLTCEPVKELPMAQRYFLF
Bacillus Pasteurii urease, sequence (P41021 whole entry partner): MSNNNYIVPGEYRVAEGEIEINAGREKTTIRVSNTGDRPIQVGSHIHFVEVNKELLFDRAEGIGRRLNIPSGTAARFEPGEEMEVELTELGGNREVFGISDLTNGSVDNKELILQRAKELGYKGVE
Bacillus Pasteurii urease, sequence (P41022 whole entry partner): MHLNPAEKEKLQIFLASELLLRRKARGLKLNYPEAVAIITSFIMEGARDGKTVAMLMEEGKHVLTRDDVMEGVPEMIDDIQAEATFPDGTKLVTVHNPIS

α-Glucosidase = α-Glucosidase (Saccharomyces cerevisiae, UniProt P53341); experiment: α-Glucosidase inhibition assay; assay type: biochemical
α-Glucosidase, sequence (P53341 whole entry): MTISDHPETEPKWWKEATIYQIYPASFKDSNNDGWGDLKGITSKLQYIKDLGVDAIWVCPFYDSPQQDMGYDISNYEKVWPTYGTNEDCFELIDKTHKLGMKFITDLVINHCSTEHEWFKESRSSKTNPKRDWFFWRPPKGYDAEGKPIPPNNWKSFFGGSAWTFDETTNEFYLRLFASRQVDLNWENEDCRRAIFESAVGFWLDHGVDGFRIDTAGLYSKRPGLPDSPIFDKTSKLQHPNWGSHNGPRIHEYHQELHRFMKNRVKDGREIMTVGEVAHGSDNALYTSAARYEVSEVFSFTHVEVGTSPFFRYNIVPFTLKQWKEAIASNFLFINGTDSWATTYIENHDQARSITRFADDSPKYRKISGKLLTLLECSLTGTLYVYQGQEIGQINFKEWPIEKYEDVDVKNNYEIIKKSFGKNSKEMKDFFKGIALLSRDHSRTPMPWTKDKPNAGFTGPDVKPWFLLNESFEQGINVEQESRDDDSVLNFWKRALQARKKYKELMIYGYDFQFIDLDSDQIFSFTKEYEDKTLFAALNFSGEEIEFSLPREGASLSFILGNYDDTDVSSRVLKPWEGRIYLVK
Summary of the method: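 Test compound (200–800 μg/mL) pre-incubated 5 min at 37 °C with 2 % w/v starch (sucrose) solution in 0.2 M Tris buffer, pH 8.0. 5 mM p-nitrophenyl-α-D-glucopyranoside added intermittently, then α-glucosidase (1 U/mL), 40 min at 35 °C. Stopped with […]; absorbance read at 405 nm. % inhibition = (control − sample)/control × 100; samples above 50 % taken to IC50.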

[2] = DPPH free radical scavenging activity; conditions: for IC50: read-out: DPPH scavenging IC50
ABTS method = conditions: for IC50: read-out: ABTS scavenging IC50
[3] = Superoxide anion scavenging assay; conditions: for IC50: read-out: superoxide anion scavenging IC50

jack bean urease, sequence (P07374 whole entry, looked up): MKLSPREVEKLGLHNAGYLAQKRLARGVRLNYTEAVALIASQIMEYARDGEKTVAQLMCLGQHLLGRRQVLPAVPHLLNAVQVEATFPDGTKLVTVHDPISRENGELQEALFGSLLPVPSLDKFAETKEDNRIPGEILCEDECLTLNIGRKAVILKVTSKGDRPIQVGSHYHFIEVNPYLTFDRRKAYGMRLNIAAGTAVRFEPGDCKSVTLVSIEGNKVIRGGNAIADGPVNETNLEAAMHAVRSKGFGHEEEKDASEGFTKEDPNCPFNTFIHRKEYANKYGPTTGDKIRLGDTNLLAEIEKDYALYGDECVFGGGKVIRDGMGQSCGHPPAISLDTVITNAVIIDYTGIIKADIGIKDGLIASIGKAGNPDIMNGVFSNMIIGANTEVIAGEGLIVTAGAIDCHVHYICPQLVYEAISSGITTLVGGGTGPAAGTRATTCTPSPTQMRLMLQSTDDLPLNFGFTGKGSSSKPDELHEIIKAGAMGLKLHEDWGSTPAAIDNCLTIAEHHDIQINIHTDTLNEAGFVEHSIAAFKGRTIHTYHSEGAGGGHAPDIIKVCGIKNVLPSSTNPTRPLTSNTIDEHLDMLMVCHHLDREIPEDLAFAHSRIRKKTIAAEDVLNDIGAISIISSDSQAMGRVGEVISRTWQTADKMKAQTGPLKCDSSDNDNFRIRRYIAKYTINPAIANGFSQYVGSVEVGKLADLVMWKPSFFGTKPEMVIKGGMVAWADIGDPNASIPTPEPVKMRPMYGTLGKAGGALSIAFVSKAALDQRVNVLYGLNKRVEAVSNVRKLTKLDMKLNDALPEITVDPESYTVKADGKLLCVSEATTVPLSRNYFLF

Row | Structure (SMILES) | Types of inhibition (urease) (jack bean urease) | IC50 (jack bean urease) [µM] | IC50 [1] [µM] | Type of Inhibition (α-glucosidase and α-amylase) (α-Glucosidase) | DPPH % Scavenging ([2]; 25 μM) [%] | DPPH % Scavenging ([2]; 50 μM) [%] | DPPH % Scavenging ([2]; 75 μM) [%] | DPPH % Scavenging ([2]; 100 μM) [%] | IC50 [2] | ABTS % Scavenging (ABTS method; 10 μM) [%] | ABTS % Scavenging (ABTS method; 20 μM) [%] | ABTS % Scavenging (ABTS method; 30 μM) [%] | ABTS % Scavenging (ABTS method; 40 μM) [%] | ABTS % Scavenging (ABTS method; 50 μM) [%] | IC50 (ABTS method) | superoxide anion % scavenging ([3]; 25 μM) [%] | superoxide anion % scavenging ([3]; 50 μM) [%] | superoxide anion % scavenging ([3]; 75 μM) [%] | superoxide anion % scavenging ([3]; 100 μM) [%] | IC50 [3] | other results
1 | C=CCN(c1nccs1)S(=O)(=O)c1ccc(OC)cc1 [Compound 27, N-allyl-4-methoxy-N-(thiazol-2-yl)benzenesulfonamide] | Competitive | 24.1 ± 0.34 | 26.37 ± 0.22 | Non-competitive | 33.2 ± 0.01 | 59.6 ± 0.2 | 75.4 ± 0.2 | 91.8 ± 0.03 | ~39.2 µM and 39.2 µM | 10.02 ± 0.05 | 19.08 ± 0.03 | 43.02 ± 0.09 | 70.02 ± 0.11 | 93.09 ± 0.02 | 40.05 ± 0.08 µM | 25 ± 0.17 | 71 ± 0.25 | 86 ± 0.03 | 93 ± 0.52 | 45 ± 0.19 µM | –
2 | C=CCN(c1nccs1)S(=O)(=O)c1ccc(Br)cc1 [Compound 28, N-Allyl-4-bromo-N-(thiazol-2-yl)benzenesulfonamide] | Non-competitive | 29.55 ± 0.12 | 36.1 ± 0.43 | Competitive | 48.2 ± 0.09 | 70.7 ± 0.01 | 85.3 ± 0.3 | 91.2 ± 0.06 | ~48.4 µM and 48.4 µM | 10.01 ± 0.02 | 27.3 ± 0.05 | 48.08 ± 0.9 | 55.7 ± 0.22 | 99.06 ± 0.25 | ~35 µM and 35 µM | 25 ± 0.02 | 66 ± 0.11 | 77 ± 0.18 | 99 ± 0.31 | ~39 µM and 39 µM | –
3 | C=CCN(c1nccs1)S(=O)(=O)c1ccccc1 [Compound 29, N-allyl-N-(thiazol-2-yl)benzenesulfonamide] | Non-competitive | 21.22 ± 0.17 | 23.02 ± 0.15 | Non-competitive | 34.5 ± 0.21 | 49.1 ± 0.13 | 77.2 ± 0.7 | 93.5 ± 0.08 | 52.5 ± 0.11 µM | 19.2 ± 0.5 | 23.07 ± 0.13 | 45.01 ± 0.19 | 74.12 ± 0.17 | 89.19 ± 0.12 | 43.21 ± 0.15 µM | 28 ± 0.07 | 73 ± 0.20 | 85 ± 0.13 | 96 ± 0.32 | 43 ± 0.17 µM | –
4 | C=CCN(c1nccs1)S(=O)(=O)c1ccc(Cl)cc1 [Compound 30, N-Allyl-4-chloro-N-(thiazol-2-yl)benzenesulfonamide] | Non-competitive | 28.1 ± 0.35 | 32.3 ± 0.37 | Non-competitive | 38.5 ± 0.19 | 46.1 ± 0.11 | 77.2 ± 0.13 | 81.2 ± 0.15 | 52.3 ± 0.21 µM | 23.11 ± 0.02 | 40.3 ± 0.53 | 46.01 ± 0.19 | 59.5 ± 0.20 | 87.11 ± 0.15 | 37.6 ± 0.01 µM | 29 ± 0.34 | 63 ± 0.01 | 79 ± 0.11 | 87 ± 0.21 | 43 ± 0.09 µM | –
5 | C=CCN(c1nccs1)S(=O)(=O)c1ccc(F)cc1 [Compound 31, N-Allyl-4-fluoro-N-(thiazol-2-yl)benzenesulfonamide] | Non-competitive | 46.02 ± 0.05 | 51.39 ± 0.11 | Non-competitive | 34.02 ± 0.1 | 43.1 ± 0.13 | 73.2 ± 0.5 | 90.5 ± 0.11 | 66.3 ± 0.2 µM | 29.31 ± 0.2 | 37.15 ± 0.28 | 41.11 ± 0.39 | 47.12 ± 0.17 | 73.04 ± 0.12 | 46.13 ± 0.13 µM | 25 ± 0.11 | 46 ± 0.05 | 79 ± 0.33 | 104 ± 0.22 | 60 ± 0.05 µM | –
6 | C=CCN(c1nccs1)S(=O)(=O)c1ccc([N+](=O)[O-])cc1 [Compound 32, N-Allyl-4-nitro-N-(thiazol-2-yl)benzenesulfonamide] | Non-competitive | 52.1 ± 1.12 | 57.89 ± 0.18 | Non-competitive | 39.2 ± 0.2 | 53.5 ± 0.3 | 64.4 ± 0.01 | 88.2 ± 0.2 | 46.2 ± 0.01 µM | 12.02 ± 0.03 | 25.03 ± 0.01 | 49.01 ± 0.09 | 75.03 ± 0.02 | 94.06 ± 0.21 | 31.01 ± 0.09 µM | 15 ± 0.05 | 32 ± 0.02 | 67 ± 0.11 | 97 ± 0.51 | 49 ± 0.12 µM | inhibition against both enzymes (J.B. and B.P urease), in words (jack bean urease): weak inhibition
7 | Cc1ccc(S(=O)(=O)N(C)c2nccs2)cc1 [Compound 33, N,4-Dimethyl-N-(thiazol-2-yl)benzenesulfonamide] | Non-competitive | 22.1 ± 0.29 | 25.09 ± 0.14 | Competitive | 30.2 ± 0.2 | 37.4 ± 0.1 | 65.6 ± 0.01 | 88.3 ± 0.2 | ~34.4 µM and 34.4 µM | 29.02 ± 0.08 | 41.07 ± 0.03 | 49.08 ± 0.01 | 72.02 ± 0.07 | – | ~35.1 µM | 20 ± 0.01 | 51 ± 0.03 | 60 ± 0.15 | 99 ± 0.18 | 38 ± 0.55 µM | inhibition against both enzymes (α-glucosidase and α-amylase), in words (α-Glucosidase): weak inhibition
8 | COc1ccc(S(=O)(=O)N(C)c2nccs2)cc1 [Compound 34, 4-Methoxy-N-methyl-N-(thiazol-2-yl)benzenesulfonamide] | Competitive | 16 ± 0.21 | 18.7 | Non-competitive | 29.2 ± 0.01 | 69.6 ± 0.2 | 78.4 ± 0.2 | 94.8 ± 0.03 | 45.5 ± 0.05 µM | 27.2 ± 0.01 | 35.6 ± 0.2 | 46.4 ± 0.2 | 69.8 ± 0.03 | 80.1 ± 0.08 | 47.1 µM | 18.2 ± 0.01 | 39.6 ± 0.2 | 69.4 ± 0.2 | 89.8 ± 0.03 | 52.1 ± 0.01 µM | inhibition against both enzymes (α-glucosidase and α-amylase), in words (α-Glucosidase): weak inhibition
9 | CN(c1nccs1)S(=O)(=O)c1ccc(Br)cc1 [Compound 35, 4-Bromo-N-methyl-N-(thiazol-2-yl)benzenesulfonamide] | Competitive | 18.7 | 20.21 ± 0.19 | Competitive | 28.1 ± 0.04 | 34.4 ± 0.8 | 61.5 ± 0.03 | 89.1 ± 0.6 | 53.1 ± 0.11 µM | 33.02 ± 0.08 | 31.05 ± 0.01 | 43.01 ± 0.03 | 62.2 ± 0.09 | 105.13 ± 0.11 | 38.01 ± 0.13 µM | 27 ± 0.12 | 53 ± 0.05 | 64 ± 0.04 | 89 ± 0.28 | ~38 µM and 38 µM | inhibition against both enzymes (α-glucosidase and α-amylase), in words (α-Glucosidase): weak inhibition
10 | CN(c1nccs1)S(=O)(=O)c1ccccc1 [Compound 36, N-Methyl-N-(thiazol-2-yl)benzenesulfonamide] | Competitive | 14.06 ± 0.03 | 17.06 ± 0.03 | Non-competitive | 25.3 ± 0.07 | 65.5 ± 0.12 | 88.3 ± 0.11 | 93.8 ± 0.09 | ~49.3 µM and 49.3 µM | 23.2 ± 0.11 | 37.5 ± 0.2 | 48.3 ± 0.21 | 65.5 ± 0.01 | 87.5 ± 0.05 | 45.07 ± 0.09 µM | 20.6 ± 0.11 | 43.6 ± 0.12 | 65.1 ± 0.5 | 87.5 ± 0.08 | 57.1 ± 0.09 µM | inhibition against both enzymes (α-glucosidase and α-amylase), in words (α-Glucosidase): weak inhibition
